Compounds with a hit are over-represented: about 2.9% of the library has one in this group of screens.
EBNA-1 inhibitor = blocks EBNA-1 binding to DNA. EBNA-1 DNA binding, fluorescence polarization. inhibition, % at 14.8 µM. 300,000 tested, 0.34% active. AID 1950; in the data active = inhibition above about 28%
PfG6PD inh = PfG6PD (Plasmodium falciparum) enzyme inhibition. PfGluPho enzyme, NADPH resazurin-diaphorase fluorescence. inhibition, % at 20 µM. 350,000 tested, 0.78% active. AID 504690;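 active = inhibition reaching at least a set limit at 20 µM in the primary screen, cut at about 59% in these data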;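 also: 0% = DMSO wells with substrate and 100% = DMSO wells lacking glucose-6-phosphate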
Apaf-1 inh = blocks human Apaf-1 apoptosome activity; O14727; reconstituted apoptosome caspase-3 activity, DEVD-Rh110 fluorescence; inhibition, % at 20 µM; 330,000 tested, 0.71% active; AID 489030; active = inhibition of at least 40% at 20 µM;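 also: plate controls were DMSO wells for no effect and DEVD-CHO caspase inhibitor wells for full effect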
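Material: cell-free apoptosome with Apaf-1, procaspase-3 and caspase-9; Buffer or medium: Hepes pH 7.5 with detergent and BSA; Reagent: cytochrome c trigger plus (Z-DEVD)2-Rh110 caspase-3 substrate; Times: compound with Apaf-1, dATP, procaspase-3 30 min, then 50 min reaction, room temperature; Technique: Rh110 fluorescence intensity.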
UBC13 inh = inhibitors of human UBC13 polyubiquitin chain formation; TR-FRET; 330,000 tested, 0.47% active; inhibition, % at 20 µM; in the data active = inhibition above about 45%, passing the limit was not always enough
PfM18AAP inh = blocks P. falciparum M18 aspartyl aminopeptidase; 290,000 tested, 1.2% active; recombinant PfM18AAP, H-Glu-NHMec fluorogenic cleavage; inhibition, % at 7.35 µM;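 active = inhibition above the campaign mean inhibition over all tested compounds plus 3 SD, cut at about 28% in these data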;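 also: 0% = plate median of test compound wells and 100% = 2 mM ZnCl2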
ZTA DNA inh = ZTA (EBV) inhibition in EBNA-1 counter-screen; inhibition, % at 11 µM; ZTA-DNA binding, fluorescence polarization; P03206; 320,000 tested, 0.15% active; in the data active = inhibition above about 33%
PfGluPho conf = confirmation of Plasmodium falciparum G6PD inhibitors | 2,400 tested, 34% active | recombinant PfGluPho, NADPH-diaphorase-resazurin fluorescence | inhibition, % at 20 µM | AID 504753 | shares compounds with PfG6PD inh;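 active = inhibition of at least 50% at 20 µM in any single replicate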;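 also: 0% = DMSO with substrate and 100% = DMSO lacking glucose-6-phosphate substrate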
Diaphorase 10uM = inhibits diaphorase or oxidizes, flagging false PfG6PD hits; AID 504862; 820 tested, 39% active; diaphorase-coupled resazurin reduction, fluorescence, NADPH 10 uM; inhibition, % at 20 µM; shares compounds with PfG6PD inh;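 active = average inhibition reaching 50% or more with the compound at 20 µM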;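 also: resorufin red fluorescence formed as diaphorase reduces resazurin using NADPH; 0% = DMSO with enzyme and 100% = DMSO without enzyme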
Diaph ctr 30uM = counter-screen for P. falciparum G6PD inhibitors: diaphorase inhibitors, oxidizers | shares compounds with PfG6PD inh | Diaphorase/resazurin coupled assay, resorufin fluorescence, 30 uM NADPH | inhibition, % at 20 µM | 820 tested, 29% active;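 active = inhibition averaging 50% or more, tested at 20 µM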;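 also: 0% = DMSO with enzyme and 100% = DMSO wells lacking diaphorase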
* hit, by the source's call; nt = no result shown.

SMILES	EBNA-1 inhibitor	PfG6PD inh	Apaf-1 inh	UBC13 inh	PfM18AAP inh	ZTA DNA inh	PfGluPho conf	others
CC(Nc1cc(N2CCN(S(C)(=O)=O)CC2)ccc1[N+](=O)[O-])c1ccccc1 (stereo unspecified)	9	60*	13	-13	5	7	25
O=[N+]([O-])c1ccc(O)c2ncccc12	-7	63*	20	-62	10	2	44
COc1ccc(C(=O)Nc2ccc3oc(Cc4ccc(Cl)cc4)nc3c2)cc1OC	-9	7	12	12	-11	12	nt
CCOc1cc(CNc2ccc(S(N)(=O)=O)cc2)cc(Cl)c1OC	-7	-4	3	12	-8	-10	nt
Cc1nc2cc3c(cc2c(C)c1C(=O)OC(C)C)OCO3	3	10	0	8	3	8	nt
O=c1c2cc(F)ccc2sn1-c1ccc(F)cc1	nt	113*	5	-7	nt	-3	106*	Diaphorase 10uM=-12;Diaph ctr 30uM=-13
COc1ccc(NC(=O)Cc2nnc(SCC(=O)Nc3ccc(F)cc3)n2C)cc1	-2	-7	-5	6	5	13	nt
Cc1cccc(N(Cc2ccccc2)C(=O)c2ccc(C)c(S(=O)(=O)N3CCOCC3)c2)c1	nt	10	13	15	nt	-18	nt
O=C(CSc1nnc(COc2ccc(Cl)cc2)o1)Nc1nccs1	nt	-11	nt	nt	nt	nt	nt
Cc1ccc(Nc2nnc(SCC(=O)c3c(N)n(C4CC4)c(=O)[nH]c3=O)s2)cc1C	nt	64*	3	5	nt	-1	22
O=C(Nc1nnc(-c2ccco2)o1)C1CC1	-9	-11	6	-7	4	-12	nt
CCOc1ccc(/C=C2/SC(=O)NC2=S)cc1	-6	-8	7	-20	18	-10	nt
COc1ccc(-c2c(C)nc3c(-c4ccsc4)cnn3c2N)cc1	-11	-6	-2	14	-5	-4	nt
CC(C)c1nc(NCc2ccccc2)c(C#N)c2c1CCCC2	-9	2	7	14	-8	1	nt
COc1cc(C(=O)Nc2scc(-c3ccc(C)cc3)c2C(=O)O)cc(OC)c1OC	3	76*	14	-10	1	16	35
O=C(CSc1nc2ccc(Cl)cc2[nH]1)Nc1ccc2[nH]c(=O)[nH]c2c1	3	60*	6	-1	nt	5	24
O=c1c(C(c2ccccc2)c2c(O)nc3n(c2=O)CCS3)c(O)nc2n1CCS2	0	-8	-12	-5	-3	-10	nt
CC(NC(=O)/C(C#N)=C/c1ccc([N+](=O)[O-])o1)c1ccccc1 (stereo unspecified)	-10	92*	12	-24	10	7	69*	Diaphorase 10uM=64*;Diaph ctr 30uM=66*
C=CCNC(=S)Nc1ccc2nsnc2c1	-6	-3	23	-8	9	-26	nt
CCC(CC)C(=O)NCCCCc1ccccc1	12	-8	-7	0	-5	-10	nt
O=[N+]([O-])c1ccc2nc(-c3ccccc3)[nH]c2c1	2	68*	-5	7	8	4	21
CCc1nnc(N/N=C/c2ccc(O)c(OC)c2)n1N	13	72*	-11	-12	-1	6	24
COc1ccc(OC)c(C2CC(=O)N3CN(c4ccc(C)c(Cl)c4)CSC3=C2C#N)c1 (stereo unspecified)	6	78*	15	-5	18	7	14
O=C(CSc1cccs1)Nc1cccc2ccccc12	-1	3	-5	-8	-2	-6	nt
COc1cc2ccccc2cc1C(=O)Nc1ccc(Cl)cn1	-3	17	-4	4	1	-9	nt
SMILES	EBNA-1 inhibitor	PfG6PD inh	Apaf-1 inh	UBC13 inh	PfM18AAP inh	ZTA DNA inh	PfGluPho conf	others
Cc1ccccc1NC(=S)N(Cc1ccco1)C(C)c1ccccn1 (stereo unspecified)	10	-27	-14	0	5	7	nt
COc1ccc(CCNC(=O)c2cc3c(cc2Cl)N2CCCCCC2=NS3(=O)=O)cc1	7	7	2	-10	nt	3	nt
COc1ccc(-c2cc3ccccc3cn2)cc1	nt	59*	18	6	nt	-16	9
CN(CC(=O)NCCc1ccccc1)S(=O)(=O)c1ccccc1	1	-3	0	-9	4	1	nt
CCOc1ccccc1C=NNC(=O)CCCCC(=O)NN=Cc1ccccc1OCC	nt	125*	nt	nt	nt	nt	78*	Diaphorase 10uM=41;Diaph ctr 30uM=54*
O=C(COc1cccnc1[N+](=O)[O-])Nc1ccc(F)cc1	nt	3	-5	-2	nt	nt	nt
CCN(CC)c1ccc2cc(C(N)=O)c(=N)oc2c1	2	-1	4	-278	5	-4	nt
CCOc1cccc(CNc2ccc(O)cc2)c1OCc1ccc(Cl)cc1	-5	70*	32	-1	20	-3	-1
COc1cc(C2C3=C(COC3=O)Oc3cc4c(cc32)OCO4)cc(OC)c1OC(C)=O (stereo unspecified)	nt	-5	nt	nt	nt	nt	nt
ClC(Cl)(c1nnnn1-c1ccccc1)c1nnnn1-c1ccccc1	-3	88*	nt	nt	12	-17	78*	Diaphorase 10uM=-8;Diaph ctr 30uM=-6
CC1=CC(C)(C)Nc2ccc(OC(=O)CN3C(=O)CCC3=O)cc21	14	62*	-28	1	2	10	52*	Diaphorase 10uM=40;Diaph ctr 30uM=3
CCN(CC)c1ccc(C=Nc2ccccc2C)c(O)c1	-7	59*	1	-11	10	-15	28
Cc1cc(O)cc(C)c1Cl	9	23	-4	12	nt	4	nt
CCCCCCc1nc(C(N)=O)c2[nH]c(=O)n(-c3ccc(OCC)cc3)c2n1	2	11	18	11	0	0	nt
COC(=O)CSc1nc(C)cc(C(F)(F)F)c1C#N	-3	6	7	7	1	-29	nt
O=C(/C=C/c1cccs1)Nc1scc(-c2ccccc2)c1C(=O)O	nt	70*	nt	nt	24	nt	39
CSC1SCC2C(=O)N(C)C(C(C)C)C(=O)OCC(NC(=O)c3cnc4ccccc4n3)C(=O)NC(C)C(=O)N(C)C1C(=O)N(C)C(C(C)C)C(=O)OCC(NC(=O)c1cnc3ccccc3n1)C(=O)NC(C)C(=O)N2C (stereo unspecified)	nt	59*	nt	nt	nt	nt	8
O=C(Nc1ccc(OCC(F)(F)C(F)F)c(C(F)(F)F)c1)c1ccc(Cl)cc1	-6	86*	11	-2	0	2	-2
